# Assay outcomes deposited in PubChem by several laboratories.
# Fh CTSL1 inh: cathepsin L1 inhibition, PFM18AAP counter-screen; AID 1906; hit rate 0.49% among 300,000; inhibition, % at 5.96 µM; recombinant F. hepatica cathepsin L1, Z-Leu-Arg-MCA fluorescence;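 active means inhibition above the mean of all tested compounds plus 3 SD, set per screening campaign, cut at about 17% in these data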;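 further: 0% = plate median of test compound wells and 100% = 1 µM Z-Phe-Ala-diazomethylketone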
# PP5 primary: inhibitors of human protein phosphatase 5 (PP5); purified PP5c, OMFP substrate fluorescence; AID 1987; inhibition, % at 6.7 µM; P53041; hit rate 0.18% among 320,000;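 active means inhibition above the campaign's mean inhibition across all tested compounds plus 3 SD, cut at about 9.5% in these data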;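 further: 0% = DMSO only and 100% = 100 µM cantharidin control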
# core dimer inh: blocks dimerization of HCV core protein. TR-FRET GST/Flag-core106 dimerization, 1536-well. inhibition, % at 5 µM. hit rate 0.33% among 300,000;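 active means inhibition above the mean of all tested compounds plus 3 SD, set per screening campaign, cut at about 45% in these data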
#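 Test system: GST/Flag-tagged HCV core106 proteins; Medium: KF-containing HEPES buffer, pH 7.45, DTT, CHAPS, BSA; Times: compound-protein-antibody incubation 4 h at 22.5 °C; Detection: TR-FRET 671 and 617 nm emission; Benchmarks: wells lacking GST-core106 and wells with excess unlabelled core106.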
# Myeloid diff 2: promotes myeloid progenitor differentiation. hit rate 1% among 360,000. AID 624256. ER-HoxA9 myeloid progenitors, lysozyme-GFP differentiation, flow cytometry. calls only at 10 µM;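 active means normalized GFP-positive differentiation at or above the plate's own cutoff, the solvent-only control mean plus 3 SD; inconclusive means no clear call, values can overlap the other calls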;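 further: cells exposed to compound for four days before flow analysis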
# NadD block: NadD (S. aureus) enzyme inhibition | purified NadD enzyme, colorimetric absorbance read-out | inhibition, % at 20 µM | hit rate 0.78% among 360,000 | AID 602399; in the data active means inhibition above about 26%
# PP1 counter: counter-screen for PP5 inhibitors: inhibitors of human PP1-alpha | P62136 | purified PP1alpha, OMFP fluorescence | inhibition, % at 6.7 µM | hit rate 0.9% among 320,000 | AID 2235;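 active means inhibition above the mean inhibition of all tested compounds plus 3 SD, computed separately for each screening campaign, cut at about 15% in these data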
# Target sequence (P62136 whole entry, looked up): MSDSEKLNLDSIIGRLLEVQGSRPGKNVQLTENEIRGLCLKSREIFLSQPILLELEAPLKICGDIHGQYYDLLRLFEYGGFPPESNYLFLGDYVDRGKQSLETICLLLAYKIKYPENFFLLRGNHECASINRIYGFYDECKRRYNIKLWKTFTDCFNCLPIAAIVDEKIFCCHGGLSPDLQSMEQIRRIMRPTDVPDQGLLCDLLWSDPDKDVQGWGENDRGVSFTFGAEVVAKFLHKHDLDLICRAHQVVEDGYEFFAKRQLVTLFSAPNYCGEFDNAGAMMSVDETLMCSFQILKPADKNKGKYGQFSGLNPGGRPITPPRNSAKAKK
# * marks the source's active call; other numbers are inactive results; i = inactive; ? = inconclusive; nt = no result given; + = active, no number; ! = not active in a repeat. Rows were chosen to be rich in hits. Some 3.1% of all compounds tested hit in one or more screens of this group.
SMILES,Fh CTSL1 inh,PP5 primary,core dimer inh,Myeloid diff 2,NadD block,PP1 counter
O=C1c2cccc3c(N4CCCCC4)ccc(c23)C(=O)N1c1ccc(O)cc1,2.2,-4.3,17.5,+,22.1,-2.8
CN(C)S(=O)(=O)c1cccc(NC(=S)NCCCn2ccnc2)c1,17.4*,1.7,-10.0,i,3.5,-0.5
COc1ccc(N2C(=O)c3ccc(C(=O)Nc4ccccc4OC)cc3C2=O)cc1,7.5,-2.0,2.2,i,-3.0,-1.1
COc1cccc(/C=C2\SC(=S)N(c3cccnc3)C2=O)c1OC,-0.7,4.1,16.1,i,-9.4,3.0
CC1CCc2cccc3c2N1c1cc(C#N)c(C#N)cc1O3 (centres undefined),-0.1,3.9,-0.9,+,11.1,4.1
CCC(C)[C@H]1CNC(=S)N1CCc1cc(C(F)(F)F)cc(C(F)(F)F)c1 (some centres undefined),2.2,9.6*,5.9,i,3.8,3.3
CCN1CCN(Cc2ccc(NC(=O)c3ccc(C)c(NC(=O)N4CCNC4=O)c3)cc2C(F)(F)F)CC1,6.0,0.0,-21.4,+!,-4.7,2.2
Oc1ccc(CN2CCN(Cc3ccccc3)CC2)c2cccnc12,-1.5,2.3,1.6,i,1.7,6.6
O=C1c2cccc3cccc(c23)C(=O)C1(O)O,18.0*,1.5,-32.6,i,-2.4,-4.6
O=C1NC(=S)SC1=Cc1ccccc1Cl,nt,nt,nt,i,-2.1,nt
O=C(NCC(c1ccco1)N1CCCC1)c1ccccc1Sc1ccc(C(F)(F)F)cc1[N+](=O)[O-] (centres undefined),19.8*,-1.1,1.0,i,-1.3,-1.2
Nc1nc(SCC(=O)N2N=C3/C(=C/c4ccco4)CCCC3C2c2ccco2)n[nH]1 (centres undefined),2.2,-0.8,52.2*,i,25.1,5.9
COc1ccc(CCN=C(C)c2cc(C)c(C)cc2O)cc1OC,-2.7,0.7,-8.9,i,-6.3,-0.3
CCCC1=NN2C(=N)/C(=C\c3cc(C)n(Cc4ccccc4)c3C)C(=O)N=C2S1,6.5,4.0,13.2,i,7.8,8.2
CC1(C)C(=O)Nc2ccccc2N1C(=O)COC(=O)CNS(=O)(=O)c1ccc(F)c(F)c1F,nt,3.0,nt,i,1.5,-2.7
CCCCCN1C(=O)/C(=C/c2c(N3CCc4ccccc4C3)nc3ccccn3c2=O)SC1=S,-3.1,-0.8,9.6,+,6.2,-1.7
Cn1c(Cn2nnc3ccccc32)nnc1SCC(=O)N1c2ccccc2CCc2ccccc21,0.4,-1.1,13.4,i,-2.6,-4.3
CCCSc1nc2sc3c(c2c(=O)[nH]1)CCN(Cc1ccccc1)C3,-1.2,-0.1,20.2,i,15.2,1.3
CCCCc1ccc(S(=O)(=O)NC(=O)C2(C)CCN2C(=O)c2cccc(F)c2)cc1 (centres undefined),nt,nt,nt,i,0.2,nt
COc1ccc(OCC(=O)Nc2ccc(N3CCN(C(=O)c4ccccc4C)CC3)cc2)cc1,2.6,1.6,6.9,+,0.7,-0.4
COc1ccc(Cl)cc1NC(=O)CSc1nc(NS(=O)(=O)c2ccc(C)cc2)cc(=O)[nH]1,5.7,-1.2,16.4,+,4.3,-2.9
CC1Cc2cc(S(=O)(=O)N3CCC(C(=O)N(C)Cc4ccco4)CC3)ccc2N1C(=O)C1CCC1 (centres undefined),0.3,0.7,12.9,i,0.9,-2.3
COc1ccc(OC)c(S(=O)(=O)ON2C(=O)c3ccccc3C2=O)c1,11.5,-0.1,-1.9,+,-1.3,-3.5
O=C(NN1C(=O)/C(=C/C=C/c2ccccc2)SC1=S)c1ccncc1,1.3,2.8,48.7*,i,34.5*,0.7
Cc1ccc(NC(=O)CSc2nnc(-c3ccco3)c(-c3ccco3)n2)cc1,7.8,1.7,50.6*,?,15.8,7.8
SMILES,Fh CTSL1 inh,PP5 primary,core dimer inh,Myeloid diff 2,NadD block,PP1 counter
Cc1ccc(N(C(=O)CCl)C(C(=O)NC2CCCCC2)c2cccnc2)cc1C (centres undefined),17.6*,4.3,4.7,nt,nt,5.7
CCCCNC(=O)C1CC(=O)N(CCc2ccccc2)C1 (centres undefined),-3.0,3.9,-3.7,i,-2.7,-0.4
Cc1cc(C=C2C(=O)CCCC2=O)c(C)n1-c1ccccc1,1.9,-1.3,55.1*,i,7.3,-1.6
COc1ccc(NC(=O)CNC(=O)c2ccc([N+](=O)[O-])cc2)cc1,-1.1,2.1,-2.4,i,-1.6,4.3
CCOC(=O)N1CCC(c2cc(=O)n3[nH]c(-c4ccccc4)cc3n2)CC1,3.2,-2.6,0.2,i,11.2,3.7
CCc1ccc(C(=O)C(C)OC(=O)CNS(=O)(=O)c2ccc(C)cc2)cc1 (centres undefined),-66.4,-0.4,-1.3,i,-9.1,-4.5
CC1CC(C)CN(S(=O)(=O)c2cccc(C(=O)OCCN3CCCC3=O)c2)C1 (centres undefined),17.6*,-6.6,-3.5,i,-1.4,-0.6
Cc1cc(NS(C)(=O)=O)c(=O)n(Cc2cccc(C(F)(F)F)c2)c1,nt,nt,nt,i,8.5,nt
CCOC(=O)C1=CCN(S(=O)(=O)c2ccccc2C)C1c1ccccc1 (centres undefined),nt,nt,nt,i,-8.4,nt
CC1=NN(c2ccc(C)cc2C)C(=O)C1C(c1ccccc1O)C1C(=O)N(c2ccc(C)cc2C)N=C1C (centres undefined),-3.9,0.8,4.7,i,21.4,-5.3
COc1cccc(CNc2nc3cc(-c4cnn(Cc5ccccc5)c4)sc3c(=O)n2C)c1,nt,nt,nt,i,2.9,nt
C[C@H](CO)N1C[C@H](C)[C@H](CN(C)C(=O)NC2CCCCC2)Oc2ncc(Br)cc2C1=O,nt,nt,nt,+,-2.3,nt
CCN1C(=O)/C(=C/N2CCc3ccccc3C2)SC1=S,-2.0,0.6,-1.2,i,-3.5,1.4
Oc1oc(-c2ccccc2)nc1/C=N/c1ccccn1,71.3*,-0.8,-1.8,i,0.1,0.2
Cc1oc(C(C)(C)C)cc1C(=O)N1CCCC1C(=O)O (centres undefined),-0.6,2.7,-0.5,+,1.6,-0.9
Cc1ccc(S(=O)(=O)N2[C@@H](c3ccccc3F)C(C(=O)O)=CC[C@H]2c2ccc(Cl)c(Cl)c2)cc1,2.7,0.7,33.8,i,13.9,10.8
O=C(N/N=C/c1ccc(OCc2ccccc2)cc1)c1ccco1,22.2*,3.5,-14.8,i,-6.4,2.1
Cc1cnc(C(=O)OC(C)C(=O)c2c(C)[nH]c3ccccc23)cn1 (centres undefined),-23.0,0.5,-4.3,i,-2.1,-0.8
OCC(O)C1OC(Nc2ccc(Cl)cc2)C(O)C1O (centres undefined),-2.1,0.4,1.2,+,-1.3,-1.5
Cc1ccc(-c2nn(-c3ccccc3)cc2C2CC(c3ccccc3)=NN2C(=O)CCC(=O)O)cc1 (centres undefined),6.0,4.9,26.2,i,15.2,17.4*
O=C(C1CCC(=O)N(C2CCCC2)C1)N1CCN(Cc2cccc(F)c2)CC1 (centres undefined),5.2,1.2,-16.4,+,4.7,-1.6
Cc1cc(OCC(=O)Nc2ccc(N3CCN(C(=O)c4ccco4)CC3)cc2)cc(C)c1Cl,-2.8,2.7,7.0,nt,3.4,-4.1
C/C=C/C(=O)N1CC2(CC(c3cccc(NC(=O)/C(C)=C/C)c3)=NO2)C[C@H]1C(N)=O (some centres undefined),18.5*,3.4,-13.3,i,2.0,-1.0
Fc1ccccc1-c1nc(-c2ccc(-c3nn[nH]n3)cc2)no1,nt,nt,nt,i,-0.9,nt
Cc1ccc2oc(C(=O)NCC(c3ccco3)N3CCCC3)c(C)c2c1 (centres undefined),-3.7,3.0,-10.3,+,-9.0,-5.5
CSCCC(NC(=O)c1cccc(C)c1)C(=O)OCN1C(=O)c2ccccc2C1=O (centres undefined),8.5,0.5,1.5,i,-5.8,-1.5
